Compound activity deposited in PubChem BioAssay by several laboratories.
NPY-Y1 PAM-ag: NPY-Y1 receptor potentiators or agonists, primary screen, cell-based; Neuropeptide Y receptor type 1 (Homo sapiens), P25929; NPY-Y1 expressing cells, potentiator/agonist activation; activation, % at 3.6 µM; hit rate 0.37% among 220,000; AID 1304, 2008; in the data active = activation above about 33%, passing the limit was not always enough;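 also: cells stimulated with NPY at EC10 then isoproterenol at EC100; 0% = low agonist plus stimulus and 100% = saturating agonist plus stimulus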
Target sequence (P25929 whole entry, looked up): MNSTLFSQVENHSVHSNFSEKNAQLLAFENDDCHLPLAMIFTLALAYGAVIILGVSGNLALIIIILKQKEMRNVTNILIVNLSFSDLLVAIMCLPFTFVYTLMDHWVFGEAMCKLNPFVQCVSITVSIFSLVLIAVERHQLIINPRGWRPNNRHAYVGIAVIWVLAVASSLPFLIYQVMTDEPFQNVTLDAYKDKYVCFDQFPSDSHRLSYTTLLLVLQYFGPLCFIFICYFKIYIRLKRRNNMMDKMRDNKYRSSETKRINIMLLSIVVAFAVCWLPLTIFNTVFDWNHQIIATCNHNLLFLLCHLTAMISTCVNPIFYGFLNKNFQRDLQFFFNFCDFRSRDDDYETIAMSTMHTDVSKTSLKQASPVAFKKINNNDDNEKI
NPY-Y1 antag: NPY-Y1 receptor antagonists, primary screen, cell-based; Neuropeptide Y receptor type 1 (Homo sapiens), P25929; HEK293-CNG Y1 cells, membrane potential fluorescence; NPY at EC95, then isoproterenol; inhibition, % at 3.6 µM; hit rate 1% among 200,000;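 active = inhibition above the campaign mean inhibition of all tested compounds plus 3 SD, cut at about 20% in these data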;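 also: 0% = DMSO wells given NPY plus isoproterenol and 100% = isoproterenol alone without NPY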
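Material: Y1- and CNG-channel-expressing HEK293 cells / Probe or stimulus: NPY 25 nM then isoproterenol 1 µM plus Ro 20-1724 25 µM / Doses: 3.6 µM single dose, DMSO 0.4% / Schedule: compound incubation 1 h at room temperature, readout 45 min post-stimulation / Signal: membrane potential fluorescence / Benchmarks: isoproterenol-only wells as full block versus NPY-plus-isoproterenol wells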
NPY-Y2 antag: NPY-Y2 receptor antagonists, primary screen, cell-based; Neuropeptide Y receptor type 2 (Homo sapiens), P49146; NPY-Y2 expressing cells, antagonist mode; inhibition, % at 2.7 µM; hit rate 0.99% among 140,000; AID 793, 2007;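 also: 0% = vehicle with agonist challenge and 100% = reference antagonist with challenge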
EP2 mod: EP2 receptor modulators, cAMP readout, primary screen, cell-based, HTRF cAMP, PGE2 stimulation; hit rate 0.83% among 260,000; EP2-expressing cells, cAMP HTRF FRET, PGE2 co-stimulation; induction, % at 25 µM;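 active = compounds whose cAMP rise, as percent of the full-agonist control response, exceeds 60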;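 also: rat C6 glioma line stably carrying human EP2 under a CMV promoter; the protocol text gives 20 µM as final concentration; 100% = response of wells given 1 µM PGE2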
NPY2 pot ag: NPY-Y2 potentiators or agonists, primary screen, cell-based; Neuropeptide Y receptor type 2 (Homo sapiens), P49146; cells expressing NPY-Y2, potentiator/agonist read-out; activation, % at 3.6 µM; hit rate 0.45% among 220,000; AID 1359, 2008; in the data active = activation above about 27%;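 also: cells stimulated with NPY near EC25 plus isoproterenol at EC100; 0% = vehicle plus submaximal agonist and 100% = vehicle plus saturating agonist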
PGE2 EP2 inh: human EP2 receptor antagonists, primary screen, TR-FRET cAMP, C6 glioma cells; C6 glioma cells expressing human EP2; cells stimulated with saturating PGE2; inhibition, % at 25 µM; hit rate 0.52% among 260,000; AID 1422, 2008;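 active = percent inhibition above 40 after rounding to a whole number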;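 also: rat C6 glioma host cells with rolipram phosphodiesterase inhibitor present; the protocol text gives 20 µM as final concentration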
NPY1 antag conf: NPY-Y1 receptor antagonists, retest of hits, confirmation, HEK293-CNG cells, membrane potential fluorescence, triplicate; inhibition, % at 3.6 µM; AID 1254, 2008; shares compounds with NPY-Y1 antag; hit rate 21% among 1,200; cAMP; NPY challenge against isoproterenol-raised cAMP; in the data active = inhibition above about 20%;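 also: 0% = vehicle with agonist plus stimulus and 100% = stimulus alone without agonist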
NPY-Y2 antag ct: NPY-Y2 receptor antagonists, selectivity check, confirmation, counter-screen for NPY-Y1 antagonist project, HEK293-CNG cells, membrane potential fluorescence, triplicate; shares compounds with NPY-Y1 antag; antagonism; cells given NPY, then isoproterenol; inhibition, % at 3.6 µM; hit rate 28% among 1,200; AID 1255, 2008;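 also: 0% = DMSO with agonist challenge and 100% = reference antagonist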
* marks the source's active call; other numbers are inactive results; . = no result shown. An excerpt weighted towards active compounds, which were near 2.8% of everything screened. Rule as the data show it, unless noted: active = inhibition above about 17%; inactive = the rest.

SMILES	NPY-Y1 PAM-ag	NPY-Y1 antag	NPY-Y2 antag	EP2 mod	NPY2 pot ag	PGE2 EP2 inh	NPY1 antag conf	NPY-Y2 antag ct
COc1ccc(C(NC(=O)C2(c3ccccc3)CCCC2)c2nccn2C)cc1OC (stereo not drawn)	.	.	.	-1	.	4	.	.
O=C(O)c1ccccc1C(=O)N1CCN(c2cccc(Cl)c2)CC1	-14	4	5	27	1	10	.	.
C/C(=N\Nc1nc(C)c(C)s1)c1ccc([N+](=O)[O-])cc1	26	38*	.	41	20	2	42*	54*
CCC(=O)N(CCC(Cc1ccccc1)c1ccc2c(c1)OCO2)Cc1ccccc1F (stereo not drawn)	-18	47*	16	54	-7	.	19	12
CC(=O)N(CCC(Cc1ccccc1)c1ccc2c(c1)OCO2)Cc1ccccc1F (stereo not drawn)	-16	21*	17	8	-5	.	18	11
Cc1nc(-c2cccc(NS(=O)(=O)c3ccc4ccccc4c3)c2)cs1	-25	32*	15	-25	-33	3	9	10
COc1cccc(-c2cc(C(=O)Nc3nc4ccccc4s3)c3ccccc3n2)c1	-135	31*	16	-3	-135	0	26*	38*
N#Cc1c(NCCN)nc(NCc2ccccc2)c2c1CCN(Cc1ccccc1)C2	11	10	6	.	1	6	.	.
c1cc2ccc3ccc(CN4CCOCC4)c4ccc(c1)c2c34	-20	8	3	-18	-1	8	.	.
COc1ccc(-n2nnnc2-c2cccc(OC)c2)cc1	0	24*	5	11	-15	10	4	29*
COc1ccc(-c2cc(-c3n[nH]c(=S)n3-c3ccccc3Cl)[nH]n2)cc1	-32	42*	.	43	-19	5	47*	73*
O=C(CSc1nnc(-c2ccc(F)cc2)o1)N1c2ccccc2Sc2ccccc21	.	.	.	2	.	12	.	.
C#CCOc1c(OC)cccc1C1NC(=O)NC(C)=C1C(=O)OCC (stereo not drawn)	.	.	.	5	.	2	.	.
C/C(=N\NC(=O)c1ccco1)c1ccc(NC(=O)c2ccccc2)cc1	10	-2	.	-25	6	5	.	.
O=C(O)c1cc2c(ccc3ccccc32)o1	-30	32*	14	-16	-21	-4	13	15
Cc1cc(=O)oc2cc(OCc3nnc(-c4ccccc4Br)o3)ccc12	-6	26*	13	-54	-5	17	4	8
O=C(COC(=O)CSc1ccc2ccccc2c1Br)NC1CC1	-38	25*	.	45	-31	19	15	12
CCCN(CCC)CCNC(=O)C1CCN(Cc2nc(-c3ccc(Cl)cc3)oc2C)CC1	-54	24*	13	-7	-27	2	13	28*
COn1c(SCc2ccc(Cl)cc2)nc2ccccc2c1=O	-52	38*	10	36	-16	5	27*	21*
COc1ccc(CCNCC(O)Cn2c3ccccc3c3ccccc32)cc1OC (stereo not drawn)	22	6	.	-61	17	12	.	.
CCc1n[nH]c(=S)n1/N=C/c1c(C)nn(-c2ccccc2)c1Cl	-13	45*	.	55	-13	2	32*	53*
O=[N+]([O-])c1ccc(S(=O)(=O)Nc2nc3ccccc3nc2Nc2ccccc2)cc1	26	-3	.	-10	1	5	.	.
O=C(Cn1c2ccccc2n2c(SCC(=O)N3CCCC3)nnc12)NC1CCCCC1	.	.	.	-11	.	11	.	.
COc1ccc2nc(SC(C(=O)c3ccccc3)c3ccccc3)nc(C)c2c1 (stereo not drawn)	-46	40*	15	10	-30	4	27*	35*
CCOc1ccccc1NC(=O)CSc1ncnc2c1oc1ccccc12	0	0	5	34	0	10	.	.
SMILES	NPY-Y1 PAM-ag	NPY-Y1 antag	NPY-Y2 antag	EP2 mod	NPY2 pot ag	PGE2 EP2 inh	NPY1 antag conf	NPY-Y2 antag ct
Cc1cc(C(=O)Cn2nc(C(=O)O)c3ccccc3c2=O)c(C)n1-c1ccc(F)cc1	-39	22*	13	50	-23	8	14	12
CCN(CC)S(=O)(=O)c1ccc(-c2nnc(SCC(=O)N3C(C)CCCC3C)n2CC)cc1 (stereo not drawn)	.	.	.	17	.	12	.	.
COC(=O)c1c(NC(=O)CN2CCCC(C)C2)c2c(C)cccc2n1C (stereo not drawn)	-16	32*	13	3	-17	10	6	4
CCc1cc2ccccc2nc1SCC(=O)c1ccc2c(c1)OCCO2	.	.	.	-71	.	8	.	.
CCOc1ccccc1CN1CCN(C/C=C/c2ccc(OC)cc2)CC1CCO (stereo not drawn)	-35	25*	.	-4	-51	3	12	14
COc1ccc2[nH]c(=O)c(C(c3nnnn3C3CCCC3)N3CCC(Cc4ccccc4)CC3)cc2c1 (stereo not drawn)	.	.	.	16	.	11	.	.
CNC(=O)Cc1nc2ccccc2n1CC(=O)Nc1cc(OC)cc(OC)c1	.	.	.	12	.	7	.	.
O=C(NC1CCCCC1)C(c1ccncc1)N(Cc1ccc2c(c1)OCO2)C(=O)C(F)(F)F (stereo not drawn)	-20	21*	9	-8	-4	18	9	5
COc1ccc(-c2nc3c4ccccc4ccn3c2CN2CCCCC2)cc1	-17	8	.	43	-28	4	.	.
O=c1[nH]c(N2CCCC2)nc2c1CCN(Cc1ccccc1F)C2	.	.	.	-25	.	8	.	.
Clc1nssc1=Nc1ccccc1	6	-3	.	-93	-3	7	.	.
CSc1nc(N2CCN(c3ccccc3Cl)CC2)c2ccccc2n1	-64	30*	.	12	-34	8	22*	27*
CCCCCC(O)(CCCCC)C(=O)NNc1ccccc1	9	25*	10	23	-2	9	11	5
CCC(C)(C)n1nnnc1CN(Cc1ccc(Cl)cc1)Cc1ccco1	-37	24*	17	60	-23	.	17	14
CCOC(=O)Cn1nnc2c(cnn2-c2ccc(F)cc2)c1=O	.	.	.	-16	.	.	.	.
Cc1cc(N2CCN(Cc3nc(-c4ccc(Cl)cc4)oc3C)CC2)cc(C)n1	-27	.	.	-46	-39	7	.	.
